Measurements taken from ChEMBL document CHEMBL1122229, “alpha-adrenoreceptor reagents. 1. Synthesis of some 1,4-benzodioxans as selective presynaptic alpha 2-adrenoreceptor antagonists and potential antidepressants” (J Med Chem, 1983).
Blank lines part the entries; values can stand above or below the compound they belong to. Activity calls are given as the source filed them. No cut-off for these calls is given here.

Assays:
[1] = In vitro antagonism at Alpha-2 adrenergic receptor in rat or mouse vas deferens relative to RX781094.; assay type: functional
Method in brief: (§1)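 Prostatic half of vas deferens from male Sprague–Dawley rats (200–250 g; Krebs, 30 °C, 95% O2/5% CO2, 0.1 Hz, 3-ms, 40 V) or from mice (magnesium-free Krebs, 100–140 V). Tension 0.5 g; isometric twitch recording. […] The concentration giving 50% reversal of the inhibition was compared with standard 5 in the same tissue.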

[2] = biological target: T1, Adrenergic receptor alpha-1 (Rattus norvegicus) (UniProt P15823+P23944+P43140); assay: In vitro postsynaptic antagonist potency at alpha-1 adrenergic receptor in rat anococcygeus relative to compound 5 (RX781094); AG means compound is agonist.; assay type: functional; conditions: filed as agonist
T1 sequence (P15823 whole entry, looked up): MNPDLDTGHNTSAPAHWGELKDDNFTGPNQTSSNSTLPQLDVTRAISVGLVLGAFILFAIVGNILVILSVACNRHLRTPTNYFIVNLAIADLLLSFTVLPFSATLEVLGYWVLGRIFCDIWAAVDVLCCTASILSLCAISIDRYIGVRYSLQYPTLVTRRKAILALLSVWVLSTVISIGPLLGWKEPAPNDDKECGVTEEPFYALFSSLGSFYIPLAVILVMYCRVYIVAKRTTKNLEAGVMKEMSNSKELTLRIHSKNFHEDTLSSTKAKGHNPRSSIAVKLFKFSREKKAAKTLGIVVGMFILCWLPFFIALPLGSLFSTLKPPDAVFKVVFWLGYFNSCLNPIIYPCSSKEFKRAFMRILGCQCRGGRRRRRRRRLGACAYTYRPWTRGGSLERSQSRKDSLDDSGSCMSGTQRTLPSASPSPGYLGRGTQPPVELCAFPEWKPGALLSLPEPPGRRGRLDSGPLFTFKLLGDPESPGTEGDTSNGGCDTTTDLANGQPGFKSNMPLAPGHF
T1 sequence (P23944 whole entry, looked up): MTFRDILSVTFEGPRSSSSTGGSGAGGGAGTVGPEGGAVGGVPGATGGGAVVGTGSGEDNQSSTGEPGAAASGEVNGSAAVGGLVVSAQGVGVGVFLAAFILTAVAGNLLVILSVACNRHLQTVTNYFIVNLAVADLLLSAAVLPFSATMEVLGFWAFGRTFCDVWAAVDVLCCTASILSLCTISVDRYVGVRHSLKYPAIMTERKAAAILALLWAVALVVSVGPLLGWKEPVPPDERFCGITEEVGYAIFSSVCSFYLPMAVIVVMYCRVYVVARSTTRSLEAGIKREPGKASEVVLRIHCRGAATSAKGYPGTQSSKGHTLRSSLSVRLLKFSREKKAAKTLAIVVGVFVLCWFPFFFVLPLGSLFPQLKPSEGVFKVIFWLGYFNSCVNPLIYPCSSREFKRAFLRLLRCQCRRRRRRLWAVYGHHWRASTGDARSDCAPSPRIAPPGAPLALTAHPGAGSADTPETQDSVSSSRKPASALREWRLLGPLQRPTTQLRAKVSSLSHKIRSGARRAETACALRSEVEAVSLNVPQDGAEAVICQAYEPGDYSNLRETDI
T1 sequence (P43140 whole entry, looked up): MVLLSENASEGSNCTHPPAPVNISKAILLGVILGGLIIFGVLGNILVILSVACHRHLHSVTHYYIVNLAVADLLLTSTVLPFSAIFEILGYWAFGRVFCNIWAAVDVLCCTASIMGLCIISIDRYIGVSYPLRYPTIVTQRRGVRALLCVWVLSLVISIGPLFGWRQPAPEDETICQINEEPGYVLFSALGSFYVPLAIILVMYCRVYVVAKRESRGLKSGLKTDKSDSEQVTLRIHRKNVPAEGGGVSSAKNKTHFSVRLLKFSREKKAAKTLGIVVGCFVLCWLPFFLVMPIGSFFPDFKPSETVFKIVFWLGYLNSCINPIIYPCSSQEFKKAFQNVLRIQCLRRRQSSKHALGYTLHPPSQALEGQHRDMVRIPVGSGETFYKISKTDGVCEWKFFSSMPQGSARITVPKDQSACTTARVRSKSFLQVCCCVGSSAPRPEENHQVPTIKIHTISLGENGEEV

[3] = biological target: T2, Adenosine receptor A2b (Rattus norvegicus) (UniProt P29276); assay: In vitro presynaptic agonist potency at Alpha-2 adrenergic receptor in rat or mouse vas deferens relative to clonidine; assay type: functional, tissue-based
T2 sequence (whole entry): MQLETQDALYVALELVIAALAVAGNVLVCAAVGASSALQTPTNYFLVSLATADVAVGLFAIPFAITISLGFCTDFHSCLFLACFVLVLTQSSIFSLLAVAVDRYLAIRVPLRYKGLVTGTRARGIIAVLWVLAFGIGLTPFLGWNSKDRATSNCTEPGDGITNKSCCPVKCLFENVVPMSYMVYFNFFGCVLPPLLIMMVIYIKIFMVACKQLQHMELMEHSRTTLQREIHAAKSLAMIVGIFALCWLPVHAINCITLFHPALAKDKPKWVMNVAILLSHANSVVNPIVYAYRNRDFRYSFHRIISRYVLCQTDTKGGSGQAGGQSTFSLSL
Method in brief: (§2)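 Field-stimulated rat or mouse vas deferens under 0.5 g tension, at 0.1 Hz with 3-ms pulses, 30 °C, gassed with 95% O2/5% CO2. Contractions were recorded isometrically. Standard dose-response curves were run before and after each analogue curve. Potency was expressed relative to the standard in the same experiment.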

[4] = biological target: T1, Adrenergic receptor alpha-1 (Rattus norvegicus); assay: In vitro postsynaptic agonist potency at alpha-1 adrenergic receptor in rat anococcygeus muscle relative to phenylephrine; assay type: functional, tissue-based
[5] = biological target: T1, Adrenergic receptor alpha-1 (Rattus norvegicus); assay: In vitro postsynaptic agonist potency at alpha-1 adrenergic receptor in rat anococcygeus muscle relative to phenylephrine; IA means inactive.; assay type: functional, tissue-based
Method in brief: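 Rat anococcygeus muscle (male Sprague–Dawley rats, 200–250 g) suspended at 0.5 g initial tension in a 50-mL organ bath. […] Standard dose-response curves were run before and after the analogue's curve.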

[6] = biological target: T1, Adrenergic receptor alpha-1 (Rattus norvegicus); assay: In vitro postsynaptic antagonist potency at alpha-1 adrenergic receptor in rat anococcygeus relative to compound 5 (RX781094); assay type: functional
[7] = test system: Alpha-2 adrenergic receptor (Rattus norvegicus); assay: In vitro presynaptic agonist potency at Alpha-2 adrenergic receptor in rat or mouse vas deferens relative to clonidine; IA means inactive
[8] = test system: Alpha-2 adrenergic receptor (Rattus norvegicus); assay: In vitro presynaptic agonist potency at alpha-2 adrenergic receptor in rat or mouse vas deferens relative to clonidine; IA means inactive
[9] = biological target: T1, Adrenergic receptor alpha-1 (Rattus norvegicus); assay: In vitro postsynaptic antagonist potency at alpha-1 adrenergic receptor in rat anococcygeus relative to compound 5 (RX781094); IA means compound is inactive.; assay type: functional
[10] = biological target: T3, Adrenergic receptor alpha-2 (Rattus norvegicus) (UniProt P22086+P19328+P22909); assay: In vitro presynaptic agonist potency at alpha-2 adrenergic receptor in rat or mouse vas deferens relative to clonidine; assay type: functional, tissue-based; method in brief: as §2
T3 sequence (P19328 whole entry, looked up): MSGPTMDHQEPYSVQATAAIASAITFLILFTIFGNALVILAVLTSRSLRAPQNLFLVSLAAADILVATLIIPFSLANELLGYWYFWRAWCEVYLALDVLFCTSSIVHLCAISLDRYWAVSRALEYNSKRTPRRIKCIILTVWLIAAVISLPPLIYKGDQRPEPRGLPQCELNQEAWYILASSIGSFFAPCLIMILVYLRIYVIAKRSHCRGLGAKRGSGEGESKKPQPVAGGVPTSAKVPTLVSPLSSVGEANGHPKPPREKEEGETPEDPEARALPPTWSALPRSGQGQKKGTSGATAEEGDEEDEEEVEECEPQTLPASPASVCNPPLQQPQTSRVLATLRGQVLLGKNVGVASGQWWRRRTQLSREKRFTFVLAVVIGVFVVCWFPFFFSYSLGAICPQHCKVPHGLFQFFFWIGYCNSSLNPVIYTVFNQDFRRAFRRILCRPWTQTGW
T3 sequence (P22086 whole entry, looked up): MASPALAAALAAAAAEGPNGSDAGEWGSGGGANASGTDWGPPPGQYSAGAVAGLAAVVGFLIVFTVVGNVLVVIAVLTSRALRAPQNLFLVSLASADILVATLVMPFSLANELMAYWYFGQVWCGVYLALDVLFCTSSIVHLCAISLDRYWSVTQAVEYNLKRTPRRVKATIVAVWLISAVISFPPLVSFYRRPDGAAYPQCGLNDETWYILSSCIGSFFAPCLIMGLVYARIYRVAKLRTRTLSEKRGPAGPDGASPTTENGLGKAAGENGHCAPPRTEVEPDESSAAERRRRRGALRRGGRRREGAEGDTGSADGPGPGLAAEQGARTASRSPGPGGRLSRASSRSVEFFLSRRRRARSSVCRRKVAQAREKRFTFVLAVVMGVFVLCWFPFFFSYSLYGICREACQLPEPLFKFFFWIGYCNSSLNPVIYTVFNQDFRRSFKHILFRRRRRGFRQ
T3 sequence (P22909 whole entry, looked up): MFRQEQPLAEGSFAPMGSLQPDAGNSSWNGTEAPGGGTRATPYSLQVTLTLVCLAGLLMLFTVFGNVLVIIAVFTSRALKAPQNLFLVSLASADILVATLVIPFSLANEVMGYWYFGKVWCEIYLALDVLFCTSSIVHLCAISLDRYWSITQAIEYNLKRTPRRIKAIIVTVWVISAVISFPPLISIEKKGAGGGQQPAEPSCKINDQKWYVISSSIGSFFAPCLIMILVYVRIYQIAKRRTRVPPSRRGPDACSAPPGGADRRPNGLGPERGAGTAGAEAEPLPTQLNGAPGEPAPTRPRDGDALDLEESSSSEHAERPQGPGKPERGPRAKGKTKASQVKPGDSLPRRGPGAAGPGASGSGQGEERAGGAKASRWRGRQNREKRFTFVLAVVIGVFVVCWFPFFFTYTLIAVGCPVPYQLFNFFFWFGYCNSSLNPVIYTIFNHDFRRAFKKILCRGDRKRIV

[11] = biological target: T2, Adenosine receptor A2b (Rattus norvegicus); assay: In vitro presynaptic antagonist potency at alpha-2 adrenergic receptor in rat or mouse vas deferens; IA means inactive; assay type: functional; method in brief: as §1
[12] = test system: Alpha-1 adrenergic receptor (Rattus norvegicus); assay: In vitro postsynaptic agonist potency at alpha-1 adrenergic receptor in rat anococcygeus.
[13] = biological target: T1, Adrenergic receptor alpha-1 (Rattus norvegicus); assay: In vitro postsynaptic antagonist potency at alpha-1 adrenergic receptor in rat anococcygeus.; assay type: functional
[14] = biological target: T3, Adrenergic receptor alpha-2 (Rattus norvegicus); assay: In vitro presynaptic agonist potency at alpha-2 adrenergic receptor in rat or mouse vas deferens relative to clonidine; IA means inactive; assay type: functional, tissue-based
Method in brief: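 Field-stimulated rat or mouse vas deferens (Krebs, 30 °C, 95% O2/5% CO2, 3-ms pulses at 0.1 Hz) with isometric twitch recording. […] Standard dose-response curves were run before and after the analogue's curve.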

[15] = biological target: T1, Adrenergic receptor alpha-1 (Rattus norvegicus); assay: In vitro postsynaptic antagonist potency at alpha-1 adrenergic receptor in rat anococcygeus. Taken as standard; assay type: functional

SMILES: Cc1cccc2c1OCC(C1=NCCN1)O2 (centres undefined)
- Antagonist potency [1]: 0.13
- Antagonist potency [2]: Agonist
- Agonist potency [3]: 0.1
- Agonist potency [4]: 1

- Agonist potency [5]: inactive
- Antagonist potency [6]: < 0.023
- Agonist potency [7]: inactive
SMILES: N/C(=N\CC(=O)O)C1COc2ccccc2O1 (centres undefined)
- Antagonist potency [1]: <0.0003

- Agonist potency [5]: inactive
- Antagonist potency [8]: inactive
- Antagonist potency [9]: inactive
- Agonist potency [10]: 0.0001
SMILES: Nc1noc(C2COc3ccccc3O2)n1 (centres undefined)

SMILES: Oc1cc2c(cc1O)OC(C1=NCCN1)CO2 (centres undefined)
- Antagonist potency [11]: inactive
- Agonist potency [12]: 0.018
- Agonist potency [10]: 0.0006
- Antagonist potency [13]: > 6

SMILES: c1ccc2c(c1)OCC(C1=NCCN1)O2 (centres undefined)
- Agonist potency [5]: inactive
- Agonist potency [14]: inactive
- Antagonist potency [15]: 1
